# Test results reported in ChEMBL document CHEMBL1799966, “Synthesis and anticancer activity of oxindole derived imidazo[1,5-a]pyrazines” (Eur J Med Chem, 2011).
# What was measured:
# Format in all cases: functional
# MCF7 = assay: Anticancer activity against human MCF7 cells assessed as mean cell growth at 10^-5 M after 48 hrs by SRB assay
# In short: (§1)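 NCI-60 primary screen run to the US NCI protocol. Compound added at a single concentration of 10^-5 M and cultures incubated 48 h. The end point was sulforhodamine B (SRB) protein staining, reported as percent growth of treated cells relative to untreated control cells.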
# SR = assay: Anticancer activity against human SR cells assessed as mean cell growth at 10^-5 M after 48 hrs by SRB assay; in short: as §1
# DU-145 = assay: Anticancer activity against human DU145 cells assessed as mean cell growth at 10^-5 M after 48 hrs by SRB assay; in short: as §1
# MDA-MB-468 = assay: Anticancer activity against human MDA-MB-468 cells assessed as mean cell growth at 10^-5 M after 48 hrs by SRB assay; in short: as §1
# ACHN = assay: Anticancer activity against human ACHN cells assessed as mean cell growth at 10^-5 M after 48 hrs by SRB assay; in short: as §1
# T47D = assay: Anticancer activity against human T47D cells assessed as mean cell growth at 10^-5 M after 48 hrs by SRB assay; in short: as §1
# IGROV-1 = assay: Anticancer activity against human IGROV1 cells assessed as mean cell growth at 10^-5 M after 48 hrs by SRB assay; in short: as §1
# A498 = assay: Anticancer activity against human A498 cells assessed as mean cell growth at 10^-5 M after 48 hrs by SRB assay; in short: as §1
# COLO 205 = assay: Anticancer activity against human COLO205 cells assessed as mean cell growth at 10^-5 M after 48 hrs by SRB assay; in short: as §1
# NCI-H522 = assay: Anticancer activity against human NCI-H522 cells assessed as mean cell growth at 10^-5 M after 48 hrs by SRB assay; in short: as §1
smiles,measurement,setting,value
COc1ccc(-c2nc(/C=C3/C(=O)Nc4ccccc43)c3ccccn23)cc1OC,Activity,MCF7,82.66%
COc1ccc(-c2nc(/C=C3/C(=O)N(C)c4ccccc43)c3ccccn23)cc1,Activity,SR,77.31%
O=C1Nc2ccc(F)cc2/C1=C\c1nc(-c2ccccc2F)n2ccccc12,Activity,DU-145,80.9%
CN1C(=O)/C(=C/c2nc(-c3ccccc3F)n3ccccc23)c2ccccc21,Activity,DU-145,84.72%
O=C1Nc2ccccc2/C1=C\c1nc(-c2ccc(F)cc2)n2ccccc12,Activity,MDA-MB-468,39.31%
O=C1Nc2ccccc2/C1=C\c1nc(-c2ccccc2)n2ccccc12,Activity,MDA-MB-468,87.51%
COc1ccc(-c2nc(/C=C3/C(=O)Nc4ccccc43)c3ccccn23)cc1,Activity,ACHN,72.54%
COc1cc(-c2nc(/C=C3/C(=O)N(C)c4ccccc43)c3ccccn23)cc(OC)c1OC,Activity,SR,98.17%
Cc1ccc(-c2nc(/C=C3/C(=O)Nc4ccc(F)cc43)c3ccccn23)cc1,Activity,DU-145,74.57%
CN1C(=O)/C(=C/c2nc(-c3ccccc3)n3ccccc23)c2ccccc21,Activity,T47D,85.21%
CN1C(=O)/C(=C/c2nc(-c3cccc(F)c3)n3ccccc23)c2ccccc21,Activity,IGROV-1,70.98%
O=C1Nc2ccc(F)cc2/C1=C\c1nc(-c2ccc(F)cc2)n2ccccc12,Activity,A498,97.53%
CN1C(=O)/C(=C/c2nc(-c3ccccc3F)n3ccccc23)c2cc(F)ccc21,Activity,COLO 205,99.95%
Cc1ccc(-c2nc(/C=C3/C(=O)N(C)c4ccc(F)cc43)c3ccccn23)cc1,Activity,NCI-H522,99.39%
Cc1ccc(-c2nc(/C=C3/C(=O)Nc4ccccc43)c3ccccn23)cc1,Activity,DU-145,78.55%
COc1ccc(-c2nc(/C=C3/C(=O)N(C)c4ccccc43)c3ccccn23)cc1OC,Activity,NCI-H522,103.43%
COc1ccc(-c2nc(/C=C3/C(=O)Nc4ccc(F)cc43)c3ccccn23)cc1,Activity,MCF7,101.96%
